The source of these data is publication PMC4515944 (Planta medica, 2015).

In brackets after ≈: the same amount, converted by molar mass. Like-named read-outs stand apart in the source and are kept apart here.

The target in experiment [1] is Collagenase type V from Clostridium histolyticum. The experiment in a line: Collagenase inhibition assay. Particulars: for IC50: incubation 37°C 10 min, reaction monitored 30 min; for inhibition rate: initial concentration 50 μg/mL. The experiment is classed as biochemical. In outline: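 Clostridium histolyticum collagenase (100 μg/mL initial) in 10 mM Tris-HCl pH 7.3 preincubated 10 min with test compound (1% DMSO final). MCA-Pro-Leu-Ala-Nva-DNP-Dap-Ala-Arg-NH2 (55.55 μg/mL initial) then added. Fluorescence ex 320/em 400 nm read at endpoint, or every 5 min over 30 min for AUC. Serial dilutions in triplicate, blank per concentration, % inhibition versus buffer control. Km by Lineweaver-Burk, substrate 4.17–166.67 μg/mL initial.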

A further experiment addresses collagenase. Particulars: cited from earlier work.

As to `COC1=C(NCC(=O)O)CC(O)(CO)CC1=N` (stereo not shown) [palythine], the IC50 in experiment [1] (final concentration) was 38.82 µg/mL; in experiment [1] (mean ± SD (n=3)), 159 ± 3.2 µM.
Consider `O=C(O[C@@H]1Cc2c(O)cc(O)cc2O[C@@H]1c1cc(O)c(O)c(O)c1)c1cc(O)c(O)c(O)c1` [epigallocatechingallate], for which, at collagenase (ref [15]), the IC50 was 114 µg/mL (≈ 249 µM).
In the case of `COC1=C(NCC(=O)O)C[C@@](O)(CO)C/C1=N\[C@@H](CO)C(=O)O` [shinorine], the IC50 in experiment [1] (final concentration) came to 34.42 µg/mL; in experiment [1] (mean ± SD (n=3)) it was 104 ± 3.7 µM.
In the case of `c1cnc2c(c1)ccc1cccnc12` [1,10-phenanthroline], at collagenase (ref [16]), the “IC50 described in literature” value was 70.4 µg/mL (≈ 391 µM). The IC50 stood at 42.86 µg/mL in experiment [1] (final concentration) and 238 ± 3.4 µM in experiment [1] (mean ± SD (n=3)).
For the compound `COC1=C(NCC(=O)O)CC(O)(CO)CC1=N[C@H](C(=O)O)[C@@H](C)O` (stereo partly shown) [porphyra], the IC50 in experiment [1] (final concentration) is 37.73 µg/mL; in experiment [1] (mean ± SD (n=3)), 106 ± 2.3 µM.
Consider `CC(C)C[C@H](NP(=O)(O)O[C@@H]1O[C@@H](C)[C@H](O)[C@@H](O)[C@H]1O)C(=O)N[C@@H](Cc1c[nH]c2ccccc12)C(=O)O` [phosphoramidon], for which, in experiment [1] (AUC 0-30 min, n=3), the “IC50, kinetic reading mode (AUC)” value is 11.95 μg/mL ± 1.28. Besides, the “IC50, endpoint reading mode” value in experiment [1] (endpoint reading at 30 min, n=3) is reported as 11.07 μg/mL ± 0.95. For the same compound, inhibition in experiment [1] (mean ± SD (n=3)) was half-maximal at 18.8 ± 1.6 µM (IC50). Further, the inhibition rate in experiment [1] (reaction temperature 30°C) was 53.4%; in experiment [1] (reaction temperature 37°C), 53.4%; in experiment [1] (room temperature (RT)), 49.1%.
For the compound “MCA-Pro-Leu-Ala-Nva-DNP-Dap-Ala-Arg-NH2 [MMP-2 fluorogenic substrate]”, the “maximum velocity (Vmax)” value in experiment [1] (Lineweaver Burk plot, enzyme 100 μg/mL (initial)) came out at 212.76 µmol/min. Also, the Km in experiment [1] (read-out: Km (final), Lineweaver Burk plot, final concentration) was 12.9 µM; in experiment [1] (read-out: Michaelis Menten constant (Km), Lineweaver Burk plot, enzyme 100 μg/mL (initial), initial substrate concentration), 51.7 µM.

A word on the IC50: it is the concentration that gives 50% inhibition. A word on the Km: it is the substrate concentration at which the rate is half of its maximum.
